Experimental data collected from several papers.
Protocols differ between the studies behind these lines.

Compound | cell line | test | conditions | measurement | value
CC(=NNC(=S)Nc1ccccc1)c1ccc(Nc2nnc(-c3ccc(Cl)cc3)c3ccccc23)cc1 | HepG2 | cell growth or viability, MTT | 5 µM | cell death | 95.1%
Nc1ncnc2c1c(/C=C/C(=O)N1CCOCC1)nn2CC1CCCC1 | OE33 | cell growth or viability, resazurin | 5 days | EC50 | > 30 µM
CC(C)(C)c1cnc(CSc2cnc(NC(=O)C3CCN(CCCCCSc4cccc5c4CN(C4CCC(=O)NC4=O)C5=O)CC3)s2)o1 (stereo not drawn) | HH | cell growth or viability, CCK-8 | 1 nM | viability | 96.6%
CCOC1CCN(C(=O)/C=C/c2nn(Cc3cccc(C)c3)c3nc(NC)ncc23)CC1 | OE33 | cell growth or viability, resazurin | 5 days | EC50 | 2.28 µM
C=CC(=O)NC1CCN(c2ncc3ncnc(Nc4ccc(Oc5ccc6c(c5)ncn6C)c(C)c4)c3n2)CC1 | DMS-273 | cell growth or viability | – | EC50 | 0.338 µM
O=C(Nc1ccccc1)Nc1ccc(Oc2nnc(-c3ccc(Cl)cc3)c3ccccc23)cc1 | HepG2 | cell growth or viability, MTT | 0.312 µM | cell death | 93%
CCOC(=O)c1nn(-c2cccc(Cl)c2)/c(=N/N=C(\C)c2ccc(NC(=O)c3ccc(Cl)cc3)cc2)s1 | HepG2 | cell growth or viability, MTT | 1.25 µM | viability | 2.59%
Cc1sc2c(c1C)C(c1ccc(Cl)cc1)=N[C@@H](CC(=O)NCCCCCCCCNC(=O)COc1cccc3c1C(=O)N(C1CCC(=O)NC1=O)C3=O)c1nnc(C)n1-2 (stereo partly drawn) | Ramos | cell growth or viability, ATP luminescence | 72 h | IC50 | 12 nM
CC(C)(C)c1cnc(CSc2cnc(NC(=O)C3CCN(CCCCSc4cccc5c4C(=O)N(C4CCC(=O)NC4=O)C5=O)CC3)s2)o1 (stereo not drawn) | HH | cell growth or viability, CCK-8 | 1 nM | viability | 100%
CNc1ncc2c(/C=C/C(=O)N3CCC(OC)CC3)nn(CC3CCCC3)c2n1 | OE33 | cell growth or viability, resazurin | 5 days | EC50 | 6.72 µM
CC(=O)c1nn(-c2ccc(C)cc2)/c(=N/N=C(\C)c2ccc(NC(=O)c3ccccc3)cc2)s1 | HepG2 | cell growth or viability, MTT | 0.312 µM | viability | 5.09%
CC(=O)Nc1ccc(Oc2nnc(-c3ccc(Cl)cc3)c3ccccc23)cc1 | HepG2 | cell growth or viability, MTT | 2.5 µM | cell death | 93.5%
O=C(Nc1ccccc1)Nc1cc(Br)cc(C(F)(F)F)c1 | LAD2 | degranulation | – | IC50 | 8010 nM
CC(C)(C)c1cnc(CSc2cnc(NC(=O)C3CCN(CCCCCCCCSc4cccc5c4CN(C4CCC(=O)NC4=O)C5=O)CC3)s2)o1 (stereo not drawn) | HH | cell growth or viability, CCK-8 | 0.2 µM | viability | 0%
CNc1ncc2c(/C=C/C(=O)N3CCC(OC)CC3)nn(CC(C)(C)C)c2n1 | OE33 | cell growth or viability, resazurin | 5 days | EC50 | > 30 µM
O=C(Nc1ccccc1)Nc1ccc(C(F)(F)F)cc1 | LAD2 | degranulation | – | IC50 | 8310 nM
CCOC(=O)c1nn(-c2cccc(Cl)c2)/c(=N/N=C(\C)c2ccc(NC(=O)c3ccccc3)cc2)s1 | HepG2 | cell growth or viability, MTT | 1.25 µM | viability | 2.72%

Compound | cell line | test | conditions | measurement | value
CC(C)(C)c1cnc(CSc2cnc(NC(=O)C3CCN(CCCCCCCSc4cccc5c4C(=O)N(C4CCC(=O)NC4=O)C5=O)CC3)s2)o1 (stereo not drawn) | HH | cell growth or viability, CCK-8 | 50 nM | viability | 96%
CC(=O)c1nn(-c2ccccc2Cl)/c(=N/N=C(\C)c2ccc(NC(=O)c3ccccc3)cc2)s1 | HepG2 | cell growth or viability, MTT | 5 µM | viability | 6.09%
CC1CCN(C(=O)/C=C/c2nn(CC3CCCC3)c3ncnc(N)c23)CC1 | OE33 | cell growth or viability, resazurin | 5 days | EC50 | > 30 µM
O=C(Nc1ccc(Oc2nnc(-c3ccc(Cl)cc3)c3ccccc23)cc1)c1cccc([N+](=O)[O-])c1 | HepG2 | cell growth or viability, MTT | 0.625 µM | cell death | 32.3%
O=C(Nc1cccc([N+](=O)[O-])c1)Nc1cccc(C(F)(F)F)c1 | LAD2 | degranulation | – | IC50 | 280 nM
CC(=NNC(=O)c1cccnc1)c1ccc(Nc2nnc(-c3ccc(Cl)cc3)c3ccccc23)cc1 | HepG2 | cell growth or viability, MTT | 0.312 µM | cell death | 6.41%
CC(C)OC(=O)C(n1cccn1)n1cccn1 | A-431 | cell growth or viability, MTT | 72 h | IC50 | > 50000 nM
CC(C)(C)c1cnc(CSc2cnc(NC(=O)C3CCN(C(=O)COCCOCCSc4cccc5c4C(=O)N(C4CCC(=O)NC4=O)C5=O)CC3)s2)o1 (stereo not drawn) | HH | cell growth or viability, CCK-8 | 0.25 µM | viability | 92.9%
CNc1ncc2c(/C=C/C(=O)N3CCC(OC)CC3)nn(Cc3ccccc3C)c2n1 | OE33 | cell growth or viability, resazurin | 5 days | EC50 | 7.84 µM
CC(C)(C)c1cnc(CSc2cnc(NC(=O)C3CCN(CCCCCCCCSc4cccc5c4C(=O)N(C4CCC(=O)NC4=O)C5=O)CC3)s2)o1 (stereo not drawn) | HH | cell growth or viability, CCK-8 | 0.2 µM | viability | 10.7%
CNc1ncc2c(/C=C/C(=O)N3CCCCC3)nn(CC3CCCC3)c2n1 | OE33 | cell growth or viability, resazurin | 5 days | EC50 | > 30 µM
CC(C)(C)c1cnc(CSc2cnc(NC(=O)C3CCN(C(=O)CCCSc4cccc5c4C(=O)N(C4CCC(=O)NC4=O)C5=O)CC3)s2)o1 (stereo not drawn) | HH | cell growth or viability, CCK-8 | 0.1 µM | viability | 98%
CC(=NNC(=O)c1ccncc1)c1ccc(Nc2nnc(-c3ccc(Cl)cc3)c3ccccc23)cc1 | HepG2 | cell growth or viability, MTT | 0.312 µM | cell death | 64.7%
CNc1ncc2c(/C=C/C(=O)N3CCC(OC)CC3)nn(Cc3ccccc3OC)c2n1 | OE33 | cell growth or viability, resazurin | 5 days | EC50 | 7.72 µM
CC(=NNC(=O)c1ccccc1Br)c1ccc(Nc2nnc(-c3ccc(Cl)cc3)c3ccccc23)cc1 | HepG2 | cell growth or viability, MTT | 0.312 µM | cell death | 14.6%
O=C(Nc1ccc(C(F)(F)F)cc1)Nc1cccc(Br)c1 | LAD2 | degranulation | – | IC50 | 1240 nM
